Experimental data taken from PMC2233693 (The Journal of General Physiology, 2000).
Positions count from the first letter of the chain named. Like-named read-outs stand apart in the source and are kept apart here.

Columns and labels:
Format in all cases: biochemical
[1] = target: T1, E340Q mutant bovine olfactory CNG channel (Bos taurus, UniProt Q03041, E340Q)
T1 sequence (Q03041 1-663 E340Q): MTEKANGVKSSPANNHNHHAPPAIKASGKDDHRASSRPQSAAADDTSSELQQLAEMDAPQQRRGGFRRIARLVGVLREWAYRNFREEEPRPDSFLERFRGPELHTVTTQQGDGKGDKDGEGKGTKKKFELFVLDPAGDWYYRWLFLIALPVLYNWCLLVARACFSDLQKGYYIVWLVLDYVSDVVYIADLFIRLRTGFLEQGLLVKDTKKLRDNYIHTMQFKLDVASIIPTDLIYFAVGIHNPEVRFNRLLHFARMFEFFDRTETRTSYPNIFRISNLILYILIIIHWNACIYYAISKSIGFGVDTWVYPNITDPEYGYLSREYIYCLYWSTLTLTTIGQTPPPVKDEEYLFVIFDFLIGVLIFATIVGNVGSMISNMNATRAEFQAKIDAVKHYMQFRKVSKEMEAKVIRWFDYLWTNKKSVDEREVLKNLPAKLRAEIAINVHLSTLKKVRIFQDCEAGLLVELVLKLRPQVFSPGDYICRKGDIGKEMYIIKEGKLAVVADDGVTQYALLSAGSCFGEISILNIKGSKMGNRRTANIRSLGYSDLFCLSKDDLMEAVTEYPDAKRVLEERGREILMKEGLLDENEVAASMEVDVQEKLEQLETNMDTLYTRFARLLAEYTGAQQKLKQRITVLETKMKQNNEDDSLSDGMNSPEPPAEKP

[2] = target: T2, E340D mutant bovine olfactory CNG channel (Bos taurus, UniProt Q03041, E340D); settings: cGMP
T2 sequence (Q03041 1-663 E340D): T1 sequence (Q03041 1-663 E340Q) with Q340D

[3] = target: T3, E340N mutant bovine olfactory CNG channel (Bos taurus, UniProt Q03041, E340N); settings: for P max (+80 mV) / P max (−80 mV): cGMP
T3 sequence (Q03041 1-663 E340N): T1 sequence (Q03041 1-663 E340Q) with Q340N

[4] = target: T1, E340Q mutant bovine olfactory CNG channel; experiment: Estimate from current variance versus mean amplitude of macroscopic currents; settings: estimated from variance/mean at various cGMP concentrations
Method in brief: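 Single-channel amplitude not directly measurable. Assuming a single open state, current amplitude and maximal open probability were estimated from the relation between current variance and mean amplitude of macroscopic currents recorded at various cGMP concentrations, in patches from mRNA-injected Xenopus oocytes.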

[5] = 3 μM cGMP, +80 mV, amplitude histogram, Fig. 3
[6] = 100 μM cGMP, +80 mV, amplitude histogram, Fig. 3
[7] = high level of current determined with respect to low level

- n(−80 mV), Hill coefficient ([1]; cGMP): 2.7 ± 0.5
- I(−80 mV)/I(+80 mV) ([1]; cGMP-gated current): 0.19 ± 0.06
- EC50 ([1]; read-out: K 1/2, cGMP, +80 mV): 4 ± 1.2 µM
- EC50 ([1]; read-out: K 1/2, cGMP, −80 mV): 5.6 ± 1.7 µM
- EC50 ([1]; read-out: K 1/2,cG, −80 mV, single patch, Fig. 1 fit): 4.8 µM
- n cG ([1]; −80 mV, single patch, Fig. 1 fit): 2.4
- P max (+80 mV) [2]: 0.985 ± 0.007
- P max (−80 mV) [2]: 0.987 ± 0.007
- L, equilibrium gating constant ([2]; allosteric model fit, mean ± SD): 66 ± 15
- P closed [3, 5]: 0.765
- P o,high [3, 5]: 0.015
- P closed [3, 6]: 0.01
- P o,high [3, 6]: 0.065
- P o,low [3, 6]: 0.925
- P max (+80 mV) [3, 7]: 0.10 ± 0.07
- P max (−80 mV) [3, 7]: 0.04 ± 0.01
- P max (+80 mV) ([3]; low level of current): 0.87 ± 0.02
- P max (−80 mV) ([3]; low level of current): 0.96 ± 0.01
- maximal open probability [4]: 0.9
Compound: Nc1nc2c(ncn2[C@@H]2O[C@@H]3COP(=O)(O)O[C@H]3[C@H]2O)c(=O)[nH]1 [cGMP]
